Data taken from ChEMBL document CHEMBL2321721 (ACS Med Chem Lett, 2013).
pIC50: −log10 of the molar value. Values belong to the compound of their own block, whether it stands above or below them. Active and inactive are the calls of the source. The calls are words filed in the database; no cut-off is given here.

How the values were obtained:
[1] = Partition coefficient, log P of the compound; type: physicochemical; conditions: octanol/water
[2] = target: T1, Ribosomal protein S6 kinase alpha-3 (Homo sapiens, UniProt P51812); assay: Inhibition of recombinant RSK2 (unknown origin) expressed in baculovirus infected Sf9 cells assessed as decrease in substrate phosphorylation using GST-fusion protein containing ERalpha-Ser167 sequence-RLASTND as substrate by chemiluminescence analysis
T1 sequence (P51812 whole entry, the tested form may be a part): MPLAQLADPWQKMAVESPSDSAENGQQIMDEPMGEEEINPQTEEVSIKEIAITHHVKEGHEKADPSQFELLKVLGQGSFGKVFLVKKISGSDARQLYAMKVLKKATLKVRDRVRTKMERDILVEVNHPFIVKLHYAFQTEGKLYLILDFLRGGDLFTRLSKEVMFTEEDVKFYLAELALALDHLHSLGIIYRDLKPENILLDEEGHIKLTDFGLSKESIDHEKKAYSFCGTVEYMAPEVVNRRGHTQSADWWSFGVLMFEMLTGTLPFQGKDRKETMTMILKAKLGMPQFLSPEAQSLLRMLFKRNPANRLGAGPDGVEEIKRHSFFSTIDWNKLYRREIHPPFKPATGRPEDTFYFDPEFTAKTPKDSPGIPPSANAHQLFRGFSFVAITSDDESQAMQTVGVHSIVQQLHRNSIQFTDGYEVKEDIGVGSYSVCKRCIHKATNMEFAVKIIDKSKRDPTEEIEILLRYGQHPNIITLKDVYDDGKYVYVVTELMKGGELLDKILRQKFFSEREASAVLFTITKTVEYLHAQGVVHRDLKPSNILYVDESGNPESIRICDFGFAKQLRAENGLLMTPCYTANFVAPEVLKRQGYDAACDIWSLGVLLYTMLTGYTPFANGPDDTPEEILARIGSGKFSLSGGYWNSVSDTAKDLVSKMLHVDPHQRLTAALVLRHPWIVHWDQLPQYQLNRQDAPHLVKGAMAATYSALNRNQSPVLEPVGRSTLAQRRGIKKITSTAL

MCF-10A = assay: Inhibition of human MCF10A cell proliferation assessed as decrease in ATP content after 48 hrs by CellTiter-GloTM assay; type: cell-based
Procedure, shortened: (§1)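 Compounds added at time 0 to MCF-7 or MCF-10A cells at various concentrations, 25 μM or lower. Proliferation read as ATP content after 48 h of treatment, expressed as fold proliferation as a percentage of vehicle-treated cells. n = 3 in quadruplicate, SD, Student's t test.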

MCF7 [3] = assay: Decrease in cyclin D1 level in human PMA-stimulated MCF7 cells at 25 uM pretreated for 24 hrs prior to PMA addition measured after 20 mins by immunoblot analysis; type: functional, cell-based
Procedure, shortened: (§2)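 MCF-7 cells pretreated with inhibitor or vehicle, then stimulated with PMA or treated with DMSO vehicle. Lysates analysed by immunoblotting for eEF2 phosphorylation and other RSK biomarkers. Inhibitor concentrations were 100 μM or 25 μM.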

[4] = target: T1, Ribosomal protein S6 kinase alpha-3; assay: Inhibition of RSK2 in human MCF7 cells assessed as reduction of PMA-induced decrease in EF2 kinase phosphorylation at 25 uM pretreated for 24 hrs prior to PMA addition measured after 20 mins by immunoblot analysis; type: cell-based; procedure, shortened: as §2
[5] = target: T1, Ribosomal protein S6 kinase alpha-3; assay: Ratio of SL0101 IC50 to compound IC50 for recombinant RSK2 (unknown origin) expressed in baculovirus infected Sf9 cells by chemiluminescence analysis
[6] = target: T1, Ribosomal protein S6 kinase alpha-3; assay: Inhibition of RSK2 in human PMA-stimulated MCF7 cells assessed as decrease in expression of 27kDa protein harboring (Lys/Arg)X(Lys/Arg)XX(pSer/pThr) motif at 25 uM pretreated for 24 hrs prior to PMA addition measured after 20 mins immunoblot analysis; type: cell-based; procedure, shortened: as §2
MCF7 [7] = assay: Inhibition of human MCF7 cell proliferation assessed as decrease in ATP content at 25 uM after 48 hrs by CellTiter-GloTM assay relative to SL0101; type: functional; conditions: MCF7, 48 h; procedure, shortened: as §1
[8] = target: T1, Ribosomal protein S6 kinase alpha-3; conditions: MCF7, 100 uM
[9] = target: T1, Ribosomal protein S6 kinase alpha-3; conditions: MCF7, 100 uM; remark: listed apart in the source
Plasma = assay: Cmax in CD1 mouse plasma at 2.5 mg/kg, ip; type: ADME, organism-based; parameters: dose 2.5 mg/kg, route intraperitoneal; conditions: in vivo
Procedure, shortened: (§3)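 Male CD-1 mice given a single dose, 1 mg/kg iv or 2.5 mg/kg ip, in 1:1:15 Cremophor:EtOH:phosphate-buffered saline carrier. Plasma concentrations measured. AUC extrapolated to infinity and normalized to dose in mg/kg. C0 is maximum plasma concentration extrapolated to t = 0. Cmax is the observed maximum plasma concentration.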

MCF7 [10] = assay: Decrease in cyclin D1 level in human PMA-stimulated MCF7 cells at 100 uM pretreated for 2 hrs prior to PMA addition measured after 20 mins by immunoblot analysis; type: functional, cell-based; procedure, shortened: as §2
Mus musculus [11] = assay: Dose normalized AUC in CD1 mouse at 1 mg/kg, iv; type: ADME, organism-based; parameters: dose 1 mg/kg, route intravenous; conditions: in vivo; procedure, shortened: as §3
[12] = Half life in CD1 mouse at 1 mg/kg, iv; type: ADME, organism-based; parameters: dose 1 mg/kg, route intravenous; conditions: in vivo; procedure, shortened: as §3
Mus musculus [13] = assay: Dose normalized AUC in CD1 mouse at 2.5 mg/kg, ip; type: ADME, organism-based; parameters: dose 2.5 mg/kg, route intraperitoneal; conditions: in vivo; procedure, shortened: as §3
[14] = Initial plasma concentration in CD1 mouse at 1 mg/kg, iv; type: ADME, organism-based; parameters: dose 1 mg/kg, route intravenous; procedure, shortened: as §3
[15] = Half life in CD1 mouse at 2.5 mg/kg, ip; type: ADME, organism-based; parameters: dose 2.5 mg/kg, route intraperitoneal; conditions: in vivo; procedure, shortened: as §3

- logP [1]: 1.64
- pIC50 [2]: 5.82
SMILES: CC[C@@H]1O[C@@H](Oc2c(-c3ccc(O)cc3)oc3cc(O)cc(O)c3c2=O)[C@H](O)[C@H](O)[C@H]1O

- logP [1]: 2.41
SMILES: CC(C)C[C@@H]1O[C@@H](Oc2c(-c3ccc(O)cc3)oc3cc(O)cc(O)c3c2=O)[C@H](O)[C@H](O)[C@H]1O

- logP [1]: 3.87
- pIC50 [2]: 5.75
SMILES: CCC[C@@H]1O[C@@H](Oc2c(-c3ccc(O)cc3)oc3cc(O)cc(O)c3c2=O)[C@H](OC(C)=O)[C@H](OC(C)=O)[C@H]1OC(C)=O

- inhibition [4]: Active
- Ratio IC50 [5]: > 40
- logP [1]: 3.17
- inhibition [6]: Active
SMILES: CCC[C@@H]1O[C@@H](Oc2c(-c3ccc(O)cc3)oc3cc(O)cc(O)c3c2=O)[C@H](O)[C@H](OC(C)=O)[C@H]1OC(C)=O
- Activity (MCF-10A): Non-toxic
- inhibition (MCF7 [3]): Active
- inhibition at 25 µM (MCF7 [7]): 50%

- logP [1]: 2.2
SMILES: CCC[C@@H]1O[C@@H](Oc2c(-c3ccc(O)cc3)oc3cc(O)cc(O)c3c2=O)[C@H](O)[C@H](O)[C@H]1O

- logP [1]: 3.39
- pIC50 [2]: 6.21
SMILES: CCC[C@@H]1O[C@@H](Oc2c(-c3ccc(O)cc3)oc3cc(O)cc(O)c3c2=O)[C@H](OC(C)=O)[C@H](O)[C@H]1OC(C)=O

- inhibition [8]: Active
- inhibition [9]: Active
- Cmax (Plasma): 1851 ng/mL
- logP [1]: 2.11
- AUC/dose (Mus musculus [11]): 38.7 ng·kg·h/mL/mg
- half-life [12]: 9 min
- AUC/dose (Mus musculus [13]): 1023 ng·kg·h/mL/mg
- C0 [14]: 291 ng/mL
- half-life [15]: 24 min
SMILES: CC(=O)O[C@@H]1[C@@H](OC(C)=O)[C@@H](O)[C@H](Oc2c(-c3ccc(O)cc3)oc3cc(O)cc(O)c3c2=O)O[C@H]1C
- inhibition (MCF7 [10]): Active

- logP [1]: 2.9
- pIC50 [2]: 5.82
SMILES: CCC[C@@H]1O[C@@H](Oc2c(-c3ccc(O)cc3)oc3cc(O)cc(O)c3c2=O)[C@H](O)[C@H](O)[C@H]1OC(C)=O
